Data published in article PMC7854449 (Advances in Therapy, 2020).

Assays:
[1] = Safety and tolerability: treatment-emergent adverse events; format: in vivo, healthy Chinese subjects; details: 13 weeks; for AEs leading to withdrawal, % (proportion of subjects) / AEs leading to withdrawal, E (number of events) / AEs leading to withdrawal, N (number of subjects) / AEs, % (proportion of subjects) / AEs, E (number of events) / AEs, N (number of subjects) / AEs, outcome not recovered/not resolved, % (proportion of subjects) / AEs, outcome not recovered/not resolved, E (number of events) / AEs, outcome not recovered/not resolved, N (number of subjects) / AEs, outcome recovered/resolved, % (proportion of subjects) / AEs, outcome recovered/resolved, E (number of events) / AEs, outcome recovered/resolved, N (number of subjects) / AEs, outcome recovering/resolving, % (proportion of subjects) / AEs, outcome recovering/resolving, E (number of events) / AEs, outcome recovering/resolving, N (number of subjects) / AEs, severity mild, % (proportion of subjects) / AEs, severity mild, E (number of events) / AEs, severity mild, N (number of subjects) / AEs, severity moderate, % (proportion of subjects) / AEs, severity moderate, E (number of events) / AEs, severity moderate, N (number of subjects) / AEs, severity severe, % (proportion of subjects) / AEs, severity severe, E (number of events) / AEs, severity severe, N (number of subjects) / Serious AEs, % (proportion of subjects) / Serious AEs, E (number of events) / Serious AEs, N (number of subjects): 12 subjects
Summary of the method: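 This was a single-centre, randomised trial in 36 healthy Chinese adults, 12 per arm, double-blind within dose level, with placebo arms pooled. Test compound or matching placebo was injected s.c. in the abdomen once weekly for 13 weeks, escalating every 4 weeks to 0.5 or 1.0 mg. Treatment-emergent AEs were untoward occurrences after the first dose and before the follow-up visit, counted as subjects and events.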

[2] = Multiple-dose pharmacokinetics of OW s.c. semaglutide, plasma, LC-MS/MS; format: in vivo, healthy Chinese subjects
Summary of the method: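 Healthy Chinese adults (18–55 y, BMI 20.0–24.9 kg/m2) got s.c. abdominal injections weekly for 13 weeks, starting at 0.25 mg and escalating every 4 weeks to 0.5 or 1.0 mg. Plasma was sampled frequently after the first and last doses, plus pre-dose in weeks 4, 8 and 11, and assayed by LC–MS/MS. Values below LLOQ were imputed. Non-compartmental linear trapezoidal AUC0–168 h used actual times. Ratios came from a log-scale linear model (dose group fixed) with 95% CI. Racc,DC = (AUCSS/last dose)/(AUCSD/0.25 mg).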

[3] = cited from earlier work

CC[C@H](C)[C@H](NC(=O)[C@H](Cc1ccccc1)NC(=O)[C@H](CCC(=O)O)NC(=O)[C@H](CCCCNC(=O)COCCOCCNC(=O)COCCOCCNC(=O)CC[C@H](NC(=O)CCCCCCCCCCCCCCCCC(=O)O)C(=O)O)NC(=O)[C@H](C)NC(=O)[C@H](C)NC(=O)[C@H](CCC(N)=O)NC(=O)CNC(=O)[C@H](CCC(=O)O)NC(=O)[C@H](CC(C)C)NC(=O)[C@H](Cc1ccc(O)cc1)NC(=O)[C@H](CO)NC(=O)[C@H](CO)NC(=O)[C@@H](NC(=O)[C@H](CC(=O)O)NC(=O)[C@H](CO)NC(=O)[C@@H](NC(=O)[C@H](Cc1ccccc1)NC(=O)[C@@H](NC(=O)CNC(=O)[C@H](CCC(=O)O)NC(=O)C(C)(C)NC(=O)[C@@H](N)Cc1cnc[nH]1)[C@@H](C)O)[C@@H](C)O)C(C)C)C(=O)N[C@@H](C)C(=O)N[C@@H](Cc1c[nH]c2ccccc12)C(=O)N[C@@H](CC(C)C)C(=O)N[C@H](C(=O)N[C@@H](CCCNC(=N)N)C(=O)NCC(=O)N[C@@H](CCCNC(=N)N)C(=O)NCC(=O)O)C(C)C [semaglutide, Semaglutide]
AEs leading to withdrawal, % (proportion of subjects) ([1]; OW s.c. 0.5 mg): 0% | AEs leading to withdrawal, E (number of events) ([1]; OW s.c. 0.5 mg): 0 | AEs leading to withdrawal, N (number of subjects) ([1]; OW s.c. 0.5 mg): 0 | AEs, % (proportion of subjects) ([1]; OW s.c. 0.5 mg): 83% | AEs, E (number of events) ([1]; OW s.c. 0.5 mg): 44 | AEs, N (number of subjects) ([1]; OW s.c. 0.5 mg): 10 | AEs, outcome not recovered/not resolved, % (proportion of subjects) ([1]; OW s.c. 0.5 mg): 0% | AEs, outcome not recovered/not resolved, E (number of events) ([1]; OW s.c. 0.5 mg): 0 | AEs, outcome not recovered/not resolved, N (number of subjects) ([1]; OW s.c. 0.5 mg): 0 | AEs, outcome recovered/resolved, % (proportion of subjects) ([1]; OW s.c. 0.5 mg): 83% | AEs, outcome recovered/resolved, E (number of events) ([1]; OW s.c. 0.5 mg): 44 | AEs, outcome recovered/resolved, N (number of subjects) ([1]; OW s.c. 0.5 mg): 10 | AEs, outcome recovering/resolving, % (proportion of subjects) ([1]; OW s.c. 0.5 mg): 0% | AEs, outcome recovering/resolving, E (number of events) ([1]; OW s.c. 0.5 mg): 0 | AEs, outcome recovering/resolving, N (number of subjects) ([1]; OW s.c. 0.5 mg): 0 | AEs, severity mild, % (proportion of subjects) ([1]; OW s.c. 0.5 mg): 83% | AEs, severity mild, E (number of events) ([1]; OW s.c. 0.5 mg): 44 | AEs, severity mild, N (number of subjects) ([1]; OW s.c. 0.5 mg): 10 | AEs, severity moderate, % (proportion of subjects) ([1]; OW s.c. 0.5 mg): 0% | AEs, severity moderate, E (number of events) ([1]; OW s.c. 0.5 mg): 0 | AEs, severity moderate, N (number of subjects) ([1]; OW s.c. 0.5 mg): 0 | AEs, severity severe, % (proportion of subjects) ([1]; OW s.c. 0.5 mg): 0% | AEs, severity severe, E (number of events) ([1]; OW s.c. 0.5 mg): 0 | AEs, severity severe, N (number of subjects) ([1]; OW s.c. 0.5 mg): 0 | Serious AEs, % (proportion of subjects) ([1]; OW s.c. 0.5 mg): 0% | Serious AEs, E (number of events) ([1]; OW s.c. 0.5 mg): 0 | Serious AEs, N (number of subjects) ([1]; OW s.c. 0.5 mg): 0 | AEs leading to withdrawal, % (proportion of subjects) ([1]; OW s.c. 1.0 mg): 0% | AEs leading to withdrawal, E (number of events) ([1]; OW s.c. 1.0 mg): 0 | AEs leading to withdrawal, N (number of subjects) ([1]; OW s.c. 1.0 mg): 0 | AEs, % (proportion of subjects) ([1]; OW s.c. 1.0 mg): 92% | AEs, E (number of events) ([1]; OW s.c. 1.0 mg): 58 | AEs, N (number of subjects) ([1]; OW s.c. 1.0 mg): 11 | AEs, outcome not recovered/not resolved, % (proportion of subjects) ([1]; OW s.c. 1.0 mg): 0% | AEs, outcome not recovered/not resolved, E (number of events) ([1]; OW s.c. 1.0 mg): 0 | AEs, outcome not recovered/not resolved, N (number of subjects) ([1]; OW s.c. 1.0 mg): 0 | AEs, outcome recovered/resolved, % (proportion of subjects) ([1]; OW s.c. 1.0 mg): 92% | AEs, outcome recovered/resolved, E (number of events) ([1]; OW s.c. 1.0 mg): 57 | AEs, outcome recovered/resolved, N (number of subjects) ([1]; OW s.c. 1.0 mg): 11 | AEs, outcome recovering/resolving, % (proportion of subjects) ([1]; OW s.c. 1.0 mg): 8% | AEs, outcome recovering/resolving, E (number of events) ([1]; OW s.c. 1.0 mg): 1 | AEs, outcome recovering/resolving, N (number of subjects) ([1]; OW s.c. 1.0 mg): 1 | AEs, severity mild, % (proportion of subjects) ([1]; OW s.c. 1.0 mg): 92% | AEs, severity mild, E (number of events) ([1]; OW s.c. 1.0 mg): 57 | AEs, severity mild, N (number of subjects) ([1]; OW s.c. 1.0 mg): 11 | AEs, severity moderate, % (proportion of subjects) ([1]; OW s.c. 1.0 mg): 8% | AEs, severity moderate, E (number of events) ([1]; OW s.c. 1.0 mg): 1 | AEs, severity moderate, N (number of subjects) ([1]; OW s.c. 1.0 mg): 1 | AEs, severity severe, % (proportion of subjects) ([1]; OW s.c. 1.0 mg): 0% | AEs, severity severe, E (number of events) ([1]; OW s.c. 1.0 mg): 0 | AEs, severity severe, N (number of subjects) ([1]; OW s.c. 1.0 mg): 0 | Serious AEs, % (proportion of subjects) ([1]; OW s.c. 1.0 mg): 0% | Serious AEs, E (number of events) ([1]; OW s.c. 1.0 mg): 0 | Serious AEs, N (number of subjects) ([1]; OW s.c. 1.0 mg): 0 | severity of gastrointestinal adverse events ([1]; OW s.c. 0.5 and 1.0 mg, none led to treatment discontinuation): mild | deaths ([1]; whole trial, OW s.c. 0.5 and 1.0 mg): no deaths | Racc,DC (dose-corrected accumulation ratio) ([2]; OW s.c. dosing, both dose groups): approximately 2 | treatment ratio (1.0 mg/0.5 mg) for Cmax,SS ([2]; [95% CI], dose proportionality): 1.94 [1.74; 2.16] | treatment ratio (1.0 mg/0.5 mg) for AUC0–168 h,SS ([2]; linear normal model on log-transformed values, [95% CI], dose proportionality): 1.99 [1.78; 2.23] | half-life (t½) [3]: ≈ 1 week
